The values that follow come from ChEMBL document CHEMBL4038269, “Design, synthesis and evaluation of novel feruloyl-donepezil hybrids as potential multitarget drugs for the treatment of Alzheimer's disease” (Eur J Med Chem, 2017).

Activity calls are given as the source filed them. No cut-off for these calls is given here.

For data set [1], the system named is Mus musculus. In words: In vivo inhibition of 5-LOX activity in carrageenan-induced Swiss mouse serum at 100 umol/kg, po pretreated for 1 hr followed by carrageenan challenge after 3 hrs by ELISA relative to control. It counts as functional. The procedure, abridged:
(§1)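 Male Swiss mice given oral drug (100 µmol/kg) or vehicle 1 h before intraplantar carrageenan (legend: 400 µg/paw). At 3 h, animals anaesthetised with chloral hydrate and cardiac blood taken. Serum separated (1500 rpm, 20 min) and frozen at -70 °C. COX-1, COX-2 and 5-LOX measured by specific sandwich ELISA at 450 nm. Expressed as % enzymatic activity, mean ± SEM, n=8.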

Data set [2] can be described thus: Metal chelating activity assessed as absorption maximum for compound-Fe2+ complex formation at 75 uM after 30 mins by UV-Vis spectrophotometric method (reference value: 237.2 nanometer). It counts as functional. The procedure, abridged: (§2)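 UV-Vis spectra in ethanol of compound at 75 µM alone or after 30 min incubation with CuSO4, FeSO4, FeCl3 or ZnCl2 (150 µM). Absorption maxima recorded.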

Data set [3] has as its system SH-SY5Y. Put plainly: Iron chelating activity in human SH-SY5Y cells assessed as reduction in FeSO4/H2O2-induced reactive oxygen species formation at 10 to 20 uM after 30 mins by DCFH-DA probe based fluorescence assay. Format: functional, cell-based. In a few lines:
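SH-SY5Y cells seeded at 3 x 10^4 cells/well and preloaded with DCFH-DA (10 µg/mL, 30 min, room temperature). Then given compound (5, 10, 20 µM) with FeSO4/H2O2 or CuSO4/H2O2 for 30 min; metal 25 µM and H2O2 100 µM per figure legend. Fluorescence read at ex 485/em 535 nm, arbitrary units. Mean ± SD of three experiments.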

Data set [4] deals with T1, Nuclear factor erythroid 2-related factor 2 (Homo sapiens) (UniProt Q16236).
T1 sequence (whole entry): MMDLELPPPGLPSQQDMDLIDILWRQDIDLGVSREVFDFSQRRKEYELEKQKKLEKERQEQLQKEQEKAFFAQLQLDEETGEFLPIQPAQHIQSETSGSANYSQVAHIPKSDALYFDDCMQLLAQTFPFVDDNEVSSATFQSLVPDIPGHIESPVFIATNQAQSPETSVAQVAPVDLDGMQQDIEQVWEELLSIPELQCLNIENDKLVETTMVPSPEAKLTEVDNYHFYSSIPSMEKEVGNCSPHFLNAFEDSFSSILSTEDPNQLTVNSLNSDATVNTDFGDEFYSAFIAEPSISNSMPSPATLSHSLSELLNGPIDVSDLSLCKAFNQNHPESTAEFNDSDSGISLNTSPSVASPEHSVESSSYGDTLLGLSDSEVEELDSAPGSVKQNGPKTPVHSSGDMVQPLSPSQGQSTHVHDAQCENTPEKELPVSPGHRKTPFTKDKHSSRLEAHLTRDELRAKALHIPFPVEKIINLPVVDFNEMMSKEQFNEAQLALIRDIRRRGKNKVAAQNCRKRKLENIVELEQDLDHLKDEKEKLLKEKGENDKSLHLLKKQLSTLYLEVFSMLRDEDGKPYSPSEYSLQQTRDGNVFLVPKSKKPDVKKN
Put plainly: Induction of Nrf2 nuclear translocation in human SH-SY5Y cells assessed as Nrf2 binding to antioxidant response element at 20 uM measured after 1 to 6 hrs by TransAM ELISA. Format: cell-based. To be noted: TDE = time-dependent effect. In a few lines:
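SH-SY5Y cells seeded at 2×10^6 per 60 mm dish, grown 24 h, then given 20 µM compound for 1-6 h at 37 °C. Nuclear extracts prepared by kit. 20 µg nuclear protein tested for Nrf2 DNA binding by TransAM Nrf2 immunoassay. Expressed as % of control cells; mean ± SD of three experiments. Nrf2-transfected COS-7 cells served as positive control.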

Data set [5] can be described thus: Cytotoxicity against human SH-SY5Y cells assessed as reduction in cell viability at 40 uM after 24 hrs by MTT assay relative to control. To be noted: read-out: INH. Format: cell-based. In a few lines: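 SH-SY5Y cells seeded at 2 x 10^4 cells/well, grown 24 h, then exposed to compound 1.25–40 µM for 24 h at 37 °C. MTT (5 mg/mL in PBS) added for 2 h and formazan dissolved in isopropanol. Read at 570 nm, reference 690 nm. Viability loss reported as percent at the top concentration, 40 µM.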

In data set [6] the test system is Mus musculus. In words: Anti-inflammatory activity in Swiss mouse assessed as reduction in carrageenan-induced paw edema at 100 umol/kg, po pretreated for 1 hr followed by carrageenan challenge after 3 hrs by plethysmometer. It counts as functional, organism-based. In a few lines:
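Adult male Swiss mice (22-28 g), fasted overnight, given vehicle (DMSO 2% in sterile saline) or 100 µmol/kg orally 1 h before intraplantar carrageenan. Methods give 400 µg/20 µl and n=10 per group; figure legend gives 100 µg/paw and n=8. Right hind paw volume read by plethysmometer at 1, 3 and 5 h. Reported as change in µL from basal volume, mean ± SEM.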

Data set [7] deals with SH-SY5Y. In words: Neuroprotective activity in human SH-SY5Y cells assessed as reduction in amyloid beta (1 to 42)-induced late neuronal death at 20 uM after 24 hrs by propidium iodide staining based fluorescence microscopic method. Format: functional, cell-based. The procedure, abridged:
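SH-SY5Y cells at 5×10^3 cells/well, grown 24 h, then compound (20 µM) with Aβ1-42 oligomers for 24 h at 37 °C; oligomers 10 µM in methods, 20 µM in legend. Stained with propidium iodide (25 µg/mL in PBS) for 10 min. Four random fields of 50–100 cells scored by fluorescence microscopy; dead cells % = PI-positive/total × 100.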

In data set [8] the test system is Mus musculus. Put plainly: In vivo inhibition of COX-2 activity in carrageenan-induced Swiss mouse serum at 100 umol/kg, po pretreated for 1 hr followed by carrageenan challenge after 3 hrs by ELISA relative to control. It counts as functional. The procedure, abridged:
as §1

The subject of data set [9] is SH-SY5Y. Put plainly: Neuroprotective activity in human SH-SY5Y cells assessed as reduction in amyloid beta (1 to 42)-induced exocytosis at 20 uM after 4 hrs by MTT dye based microscopic method. It counts as functional, cell-based. In a few lines:
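SH-SY5Y cells seeded at 3 x 10^4 cells/well, grown 24 h. Treated with compound (20 µM) plus Aβ1-42 oligomers (10 µM) for 4 h at 37 °C. Oligomers were prepared from HFIP-treated, DMSO-dissolved peptide and checked by TEM. MTT (5 mg/mL in PBS) added for 2 h. Cells inspected by light microscopy for needle-like exocytosed formazan crystals.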

Data set [10] deals with Mus musculus. In words: Neurotoxicity in Swiss mouse assessed as induction of motor impairment at 100 umol/kg, po measured after 1 hr by open filed test. Format: toxicity, organism-based. The conditions noted are these: in vivo. In a few lines: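 Male Swiss mice (n=8) given vehicle or compound orally 1 h before open-field test. Crossings of the central four and peripheral 12 squares counted separately.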

For data set [11], the system named is SH-SY5Y. Put plainly: Antioxidant activity in human SH-SY5Y cells assessed as increase in GSH level at 20 uM by MCB probe based assay relative to control. Format: functional. To be noted: TDE = time-dependent effect. In a few lines:
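SH-SY5Y cells (DMEM, 10% FBS, 37 °C, 5% CO2) seeded at 2 x 10^4 cells/well and grown 24 h. Treated with 20 µM compound for 3-24 h. Then 50 µM monochlorobimane in PBS for 30 min at 37 °C. GSH fluorescence read at ex 360/em 465 nm, as % of control cells. Mean ± SD of three independent experiments.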

Data set [12] in a line: Metal chelating activity assessed as absorption maximum for compound-Zn2+ complex formation at 75 uM after 30 mins by UV-Vis spectrophotometric method. Format: functional. In a few lines:
as §2

In the case of `COc1cc(/C=C/C(=O)OCC2CCN(Cc3ccccc3)CC2)ccc1O`, the inhibition in vivo at 100 µmol/kg with Mus musculus [1] came to 30%; with Mus musculus [8], 27%. The Activity was 249 nm in data set [2], “Tde” in [4], “Non-Toxic” with Mus musculus [10] and “Tde” with SH-SY5Y [11]. Also, the outcome in the data set on SH-SY5Y [3], in the data set on Mus musculus [6] and in the data set with SH-SY5Y [7] was Active. For the same compound, the cytotoxicity at 24 h, 40 µM in data set [5] came to 6%. The result (in the data set with SH-SY5Y [9]; in [12]) was inactive.
